Many of the other results were omitted from the sample, so hits are more common in it than they were.
UPR CHOP act = activators of apoptotic CHOP UPR arm, primary screen, cell-based, CHO-CHOP luciferase reporter, luminescence, uHTS | activation, % at 10 µM | UPR activation; percent of tunicamycin response over DMSO baseline | actives 0.34% (n = 330,000);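 active means at 10 µM dose, activation of 40% or more, normalized to positive control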;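 further: 100% = tunicamycin at 10 µg/mL and 0% = DMSO alone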
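System: CHO CHOP reporter cells. Amount: 500 cells per well. Buffer or medium: F12 medium, 10% FBS. Compound dosing: one dose, 10 µM in 0.5% DMSO. Incubation: 6 h compound exposure at 37 °C after overnight seeding. Technique: Steady-Glo luciferase luminescence. Benchmarks: tunicamycin and DMSO controls.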
UPR XBP1 act = activators of adaptive XBP1 UPR arm, primary screen, cell-based, CHO-XBP1 luciferase reporter, luminescence, uHTS. IRE1-XBP1 UPR activation; percent of tunicamycin response, DMSO as zero. activation, % at 20 µM. actives 0.33% (n = 330,000). AID 463104, 2010;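 active means versus positive control, 20 µM dose yields 30% or more activation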;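 further: 100% = tunicamycin at 10 µg/mL and 0% = DMSO only wells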
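Material: CHO-XBP1 cells stably carrying IRE1-XBP1-driven luciferase reporter / Amount: 1000 cells per well / Compound: 20 µM, 1% DMSO / Times: 6 h treatment, 37 °C / Detection: luciferase luminescence / Measure: % activation of reporter signal versus tunicamycin and DMSO controls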
A1 inh = caspase 3/7 activation in MEF A1-2A-BIM cells, primary screen, A1 inhibitor project, cell-based, luminescence, HTS; Caspase-Glo 3/7 luminescence, 3 h; percent of clofoctol response, vehicle zero; actives 0.066% (n = 330,000); caspase activation, % (concentration not given with the values); AID 2462, 2010;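 active means over half of replicate activation scores above 10%, or exactly half above 10 with the replicate mean above 10; inconclusive means replicate mean below 10 yet half the replicates above 10; inactive means over half of replicates below 10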
CHOP inhibitor = inhibitors of CHOP promoter induction, primary screen, cell-based, unfolded protein response, luciferase reporter | actives 3.8% (n = 220,000) | AID 2732, 2010 | CHO-K1 CHOP-promoter luciferase, tunicamycin-induced, 15-18 h | inhibition, % at 10 µM;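 active means compounds that reduced the stress-induced luciferase reporter signal by more than about 70% of percent inhibition, limit read from the data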;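 further: 0% = tunicamycin plus vehicle and 100% = wells without tunicamycin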
CHOP confirm = retest of CHOP induction inhibitors, confirmation, cell-based. actives 45% (n = 2,100). CHO-CHOP promoter luciferase reporter, tunicamycin-induced, luminescence. inhibition, % at 10 µM. shares compounds with CHOP inhibitor. AID 504437, 2011;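 active means mean of three repeat readings of reporter signal inhibition above a set limit, cut at about 70% in these data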;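 further: 0% = tunicamycin plus vehicle and 100% = wells lacking tunicamycin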
* marks the source's active call; other numbers are inactive results; ? = inconclusive; / = not tested or not shown.

SMILES | UPR CHOP act | UPR XBP1 act | A1 inh | CHOP inhibitor | CHOP confirm
CC(/C=C1\SC(=O)N(CC(=O)Nc2ccc(O)cc2)C1=O)=C\c1ccccc1 | 0.4 | 2.6 | 0.4 | 96.2* | -42.7
O=C1CC(c2ccc(O)cc2)Oc2cc(O)cc(O)c21 (stereo not given) | 1.7 | 1.7 | -2.2 | 14.1 | /
CC(C)(C)c1nnc(N/N=C/c2cc(Br)ccc2O)n(N)c1=O | / | / | 0.1 | 106.5* | 117.5*
O=C(Nc1cccc(C(=O)O)c1)/C(=C/c1ccc([N+](=O)[O-])cc1)NC(=O)c1ccccc1 | -1.6 | -4.7 | -0.3 | 21.7 | /
CC1CCN(C(=O)/C(=C/c2ccccc2Cl)c2ccccc2)CC1 | -0.2 | -1.9 | 1.9 | 100.8* | 87.6*
CCOc1ccc(-c2nc(CSCC(=O)NC3CC3)c(C)o2)cc1 | -10.9 | -14.1 | -0.6 | / | /
Oc1ccc(/C=N/Nc2nc(-c3ccc(Cl)cc3)cc(C(F)(F)F)n2)cc1 | 5.2 | 3.2 | 0.6 | 102.3* | 98.1*
Cn1cnc([N+](=O)[O-])c1S(=O)(=O)c1ccc(Cl)cc1 | / | / | / | 109.5* | 115.5*
Cc1ccc(-c2noc(CCC(=O)NCC3CCCO3)n2)cc1 (stereo not given) | 2.0 | -1.2 | 0.2 | 29.9 | /
Cc1ccc(C)c(OC(C)C(=O)Nc2nccs2)c1 (stereo not given) | -0.6 | -4.0 | -1.6 | / | /
CC1(C)CC(=O)C=C(/C=C/c2ccccc2)C1 | 3.4 | 1.1 | -0.7 | / | /
Cc1ccc(S(=O)(=O)N(C)CC(O)Cn2c3ccccc3c3ccccc32)cc1 (stereo not given) | 1.0 | 2.7 | -0.9 | 100.9* | 41.7
Cc1nn(-c2ccc(F)cc2)c2nc(N)c(C#N)c(-c3cccs3)c12 | 1.3 | 6.0 | 0.7 | 99.7* | 42.3
COc1ccc(N/N=C(\C#N)C(N)=O)cc1 | 2.2 | -1.7 | -0.7 | -3.5 | /
Cc1ccc(C2(C)NC(=O)N(CC(=O)N(C)CC(=O)Nc3cccc4ccccc34)C2=O)cc1 (stereo not given) | 1.0 | -3.1 | 0.8 | / | /
CN1C(=O)NC(c2ccccc2)C2=C1CN(c1ccc3ccccc3c1)C2=O (stereo not given) | -1.4 | -4.1 | -0.5 | 96.3* | 14.6
O=C(Cn1ncc2c3ccccc3n(Cc3ccccc3)c2c1=O)NCc1ccco1 | 0.8 | -2.4 | 0.6 | 96.4* | 16.1
O=C1c2ccc3c4c(ccc(c24)C(=O)N1c1cccc(O)c1)C(=O)N(c1cccc(O)c1)C3=O | 0.7 | -2.2 | -0.8 | 100.9* | 86.3*
Cc1ccc2c(c1)c1c3n2CCN(C(=O)CN2CCN(C)CC2)C3CCC1 (stereo not given) | 3.0 | -0.8 | 0.5 | 12.3 | /
O=C(CCN1C(=O)c2ccccc2S1(=O)=O)Nc1ccccc1 | -0.4 | -3.5 | 0.2 | 15.4 | /
CCOc1ccccc1Oc1cn[nH]c1-c1ccc(OCC(=O)NN)cc1O | -1.3 | -2.7 | 0.2 | / | /
S=C(Nc1ccc(Cl)c(Cl)c1)NC1CCCCC1 | 2.6 | 2.5 | 0.6 | 103.3* | 23.5
CN(CC(=O)Nc1ccc(F)c(F)c1F)C(=O)C1=NN(c2ccccc2)C(=O)CC1 | -1.7 | 0.9 | 1.3 | / | /
O=C(CSc1nc2c(cnn2-c2ccccc2)c(=O)[nH]1)N1CCCCC1 | 1.1 | -1.2 | -0.4 | -9.0 | /
CC1CCC(C(C)C)C(OC(=O)COC(=O)c2cc(O)ccc2N)C1 (stereo not given) | 23.2 | 26.0 | 0.4 | 105.5* | 109.2*
SMILES | UPR CHOP act | UPR XBP1 act | A1 inh | CHOP inhibitor | CHOP confirm
COc1ccc(C(=O)N(Cc2ccco2)Cc2cccs2)c(O)c1 | -1.6 | -1.0 | -0.5 | 26.4 | /
COc1ccc(-c2oc(=O)c3cc(OC)c(OC)cc3c2/C=C/c2ccc(OC(C)=O)cc2)cc1 | 14.5 | 17.8 | -1.6 | / | /
COC(=O)/C(=C(/F)Sc1cc(C)c(O)c(C)c1)C(F)(F)F | 35.5 | 5.7 | -0.3 | 97.5* | 118.3*
CCOc1ccc(CNC(=O)CN2C(=O)C(c3ccccc3)Oc3cccnc32)cc1 (stereo not given) | -0.2 | -5.6 | -0.2 | / | /
Cc1ccc(CNC(=O)C2CCC(CNc3nc(=S)[nH]c4ccccc34)CC2)cc1 (stereo not given) | -2.4 | -0.3 | 0.3 | 97.9* | 39.8
COc1cccc(CNC(=O)c2ccc(OCC(=O)N3CCOCC3)c(OC)c2)c1 | -0.7 | -3.6 | 0.1 | / | /
O=C1C(Nc2ccc(O)cc2)=C/C(=N/S(=O)(=O)c2cccs2)c2ccccc21 | / | / | / | 108.1* | 110.4*
CCN(CC)c1ccc(/C=N/NC(=S)NCc2ccccc2)c(O)c1 | -0.6 | -1.6 | 0.1 | 100.5* | -65.8
CCOc1cc(N2CCOCC2)c(OCC)cc1NC(=O)c1cc(-c2ccco2)nc2ccccc12 | 4.0 | -3.6 | 0.3 | 105.3* | 67.0
O=S(=O)(N/N=C/c1ccc(Cl)cc1)c1ccc(Cc2ncc(C(F)(F)F)cc2Cl)s1 | -0.8 | 0.7 | -4.2 | 100.0* | 91.4*
CC(=O)Nc1ccc(NC(=O)CCCCCn2nnc3ccccc3c2=O)cc1 | 2.2 | 0.0 | -0.7 | / | /
COc1ccc(N2CCN(C(=O)COC(=O)COc3ccc(C#N)cc3)CC2)cc1 | 1.9 | -2.6 | 0.1 | / | /
O=C(N/N=C/c1c[nH]c2ccccc12)C1CC1(c1ccccc1)c1ccccc1 (stereo not given) | 3.6 | -1.1 | 0.4 | 100.3* | 33.9
COc1ccc(C(=O)/C=C/C(=O)N(CC(=O)NC2CCCCC2)Cc2ccc(F)cc2)c(O)c1 | / | / | / | 107.7* | 140.1*
COc1ccc(C2NCCc3c2[nH]c2ccccc32)cc1CSc1nc2ccccc2s1 (stereo not given) | / | / | -0.2 | 99.5* | 45.0
Cc1cccc(NC2=C/C(=N/S(=O)(=O)c3cccs3)c3ccccc3C2=O)c1 | / | / | -0.1 | 106.4* | 114.1*
COc1ccc(C(=O)/C=C/C(=O)N(CC(=O)NCCC(C)C)Cc2cccs2)c(O)c1 | / | / | / | 106.2* | 112.6*
CCCCn1c(N)c(N(CC(C)C)C(=O)C2CCCN(C(=O)c3ccc(Cl)cc3)C2)c(=O)[nH]c1=O (stereo not given) | 0.6 | -2.2 | 0.3 | / | /
COC(=O)c1c(NC(C)=O)sc(C)c1C | 1.2 | -3.2 | -0.1 | 12.4 | /
CCOC(=O)c1ccc(N(C(=O)c2ccco2)C(C(=O)NC2CCCC2)c2ccncc2)cc1 (stereo not given) | 4.7 | 3.3 | 1.0 | / | /
O=c1cc(C(O)C[N+](=O)[O-])occ1OCc1ccccc1 (stereo not given) | 0.7 | 0.1 | -0.9 | / | /
CNC(=O)c1ccccc1NC(=O)c1c(O)c2c([nH]c1=O)CCCC2 | 1.8 | -1.5 | -0.2 | 8.3 | /
CCOC(=O)Cn1nnc2c(sc3nc4c(c(-c5ccc(Cl)cc5)c32)CCC4)c1=O | 2.0 | 5.4 | -0.5 | -28.0 | /
O=C(NN=Cc1ccccc1C(=O)O)c1ccc(NS(=O)(=O)c2cccs2)cc1 | -0.7 | -1.1 | -0.4 | / | /
CCOC(=O)c1c(C)[nH]c(C)c1S(=O)(=O)NCc1cc(C)ccc1C | 0.2 | -5.3 | 0.4 | / | /
